Results reported in ChEMBL document CHEMBL5532718, “Identification and Evaluation of Reversible Covalent Binders to Cys55 of Bfl-1 from a DNA-Encoded Chemical Library Screen” (ACS Med Chem Lett, 2024).

Assays:
[1] = Lipophilicity, logD of compound in octanol/water at pH 7.4 by shake-flask method; format: physicochemical
Bcl-2-related protein A1 [2] = target: T1, Bcl-2-related protein A1 (Homo sapiens, UniProt Q16548); experiment: Inhibition of N-terminal His6-tagged recombinant human Bfl-1 (1 to 151 residues) expressed in Escherichia coli BL21-Gold (DE3) using HyLite Fluor 647-labeled BIM peptide as substrate incubated for 120 mins by TR-FRET assay
T1 sequence (Q16548 whole entry): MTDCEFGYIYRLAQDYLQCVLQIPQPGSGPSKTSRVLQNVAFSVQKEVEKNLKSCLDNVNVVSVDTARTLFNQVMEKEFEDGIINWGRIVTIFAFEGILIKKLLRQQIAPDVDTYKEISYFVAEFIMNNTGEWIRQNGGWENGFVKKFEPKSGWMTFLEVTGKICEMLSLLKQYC
In short: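 Bfl-1 binding read as displacement of a labeled BIM peptide probe in a TR-FRET assay, reported as IC50 in μM.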

Bcl-2-related protein A1 [3] = target: T1, Bcl-2-related protein A1; experiment: Binding affinity of N-terminal His6-tagged recombinant human Bfl-1 (1 to 151 residues) expressed in Escherichia coli BL21-Gold (DE3) assessed as inhibition constant by MS analysis
Bcl-2-like protein 1 = Bcl-2-like protein 1 (Homo sapiens, UniProt Q07817); experiment: Inhibition of Bcl-xl (unknown origin) incubated for 120 mins by TR-FRET assay
[4] = target: Apoptosis regulator Bcl-2 (Homo sapiens, UniProt P10415); experiment: Inhibition of Bcl-2 (unknown origin) incubated for 120 mins by TR-FRET assay
[5] = target: Induced myeloid leukemia cell differentiation protein Mcl-1 (Homo sapiens, UniProt Q07820); experiment: Inhibition of Mcl-1 (unknown origin) incubated for 120 mins by TR-FRET assay
Induced myeloid leukemia cell differentiation protein Mcl-1, sequence (Q07820 whole entry): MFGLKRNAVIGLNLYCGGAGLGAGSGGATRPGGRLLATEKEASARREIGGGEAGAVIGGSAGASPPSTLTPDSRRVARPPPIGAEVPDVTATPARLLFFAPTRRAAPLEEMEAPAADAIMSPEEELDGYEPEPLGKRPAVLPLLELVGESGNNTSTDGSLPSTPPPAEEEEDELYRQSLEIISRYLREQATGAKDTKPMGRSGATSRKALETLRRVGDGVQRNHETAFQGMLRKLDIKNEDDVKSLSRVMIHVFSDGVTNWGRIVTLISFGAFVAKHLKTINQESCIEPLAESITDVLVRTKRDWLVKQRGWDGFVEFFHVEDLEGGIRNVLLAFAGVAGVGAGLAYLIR

Apoptosis regulator Bcl-2, sequence (P10415 whole entry): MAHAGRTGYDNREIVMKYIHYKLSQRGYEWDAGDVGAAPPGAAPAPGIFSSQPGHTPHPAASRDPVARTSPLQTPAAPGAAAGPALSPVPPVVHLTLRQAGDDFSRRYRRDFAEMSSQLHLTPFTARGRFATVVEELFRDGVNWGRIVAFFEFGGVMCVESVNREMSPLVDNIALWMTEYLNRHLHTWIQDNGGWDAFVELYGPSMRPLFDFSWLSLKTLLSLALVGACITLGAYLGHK
Bcl-2-like protein 1, sequence (Q07817 whole entry): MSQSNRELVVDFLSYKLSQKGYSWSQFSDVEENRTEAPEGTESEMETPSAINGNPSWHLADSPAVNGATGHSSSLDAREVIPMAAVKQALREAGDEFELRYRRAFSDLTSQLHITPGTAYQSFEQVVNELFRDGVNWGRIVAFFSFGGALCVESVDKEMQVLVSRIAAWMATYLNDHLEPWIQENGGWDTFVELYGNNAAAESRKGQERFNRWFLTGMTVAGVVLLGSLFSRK

| SMILES | logD [1] | IC50 (Bcl-2-related protein A1 [2]) [µM] | Ki (Bcl-2-related protein A1 [3]) [µM] | IC50 (Bcl-2-like protein 1) [µM] | IC50 [4] [µM] | IC50 [5] [µM] |
| --- | --- | --- | --- | --- | --- | --- |
| CP(C)(=O)c1ccccc1/C=C(\C#N)C(=O)NCC1(c2ccccc2)CC1 | 2 | 50 | – | – | – | – |
| CN(C)C(=O)[C@H](Cc1ccc(C(F)(F)F)cc1)NC(=O)/C(C#N)=C/c1cccc(P(C)(C)=O)c1 | 2.2 | > 100 | – | – | – | – |
| CP(C)(=O)c1ccccc1/C=C(\C#N)C(=O)NCCc1ccc(Cl)cc1 | 2.3 | 54 | – | – | – | – |
| CN(C)C(=O)[C@@H](Cc1ccc(C(F)(F)F)cc1)NC(=O)/C(C#N)=C/c1ccccc1P(C)(C)=O | 2.1 | > 100 | – | – | – | – |
| CN(C)C(=O)[C@H](Cc1ccc(C(F)(F)F)cc1)NC(=O)/C(C#N)=C/c1ccccc1S(C)(=O)=O | 2.6 | > 100 | – | – | – | – |
| CP(C)(=O)c1ccccc1/C=C(\C#N)C(=O)NCC1(c2ccc(C(F)(F)F)cc2)CC1 | 3 | 4.3 | – | – | – | – |
| CN(C)C(=O)[C@H](Cc1ccc(C(F)(F)F)cc1)NC(=O)/C(C#N)=C/c1ccccc1P(C)(C)=O | 2 | 29 | 5.4 | > 100 | > 100 | > 100 |
| CN(C)C(=O)[C@H](Cc1ccc(C(F)(F)F)cc1)NC(=O)/C(C#N)=C/c1ccc(P(C)(C)=O)cc1 | 2.1 | > 100 | – | – | – | – |
| CN(C)C(=O)[C@H](Cc1ccc(C(F)(F)F)cc1)NC(=O)/C(C#N)=C/c1ccccc1 | 3.9 | > 100 | – | – | – | – |
| CP(C)(=O)c1ccccc1/C=C(\C#N)C(=O)NCCc1ccccc1 | 1.7 | > 100 | – | – | – | – |
| CP(C)(=O)c1ccccc1/C=C(\C#N)C(=O)NCCc1ccc(C(F)(F)F)cc1 | 2.7 | 23 | – | – | – | – |
| CP(C)(=O)c1ccccc1/C=C(\C#N)C(=O)NCCc1ccc(Cl)c(Cl)c1 | 1.9 | 27 | – | – | – | – |
| CN(C)C(=O)C(Cc1ccc(C(F)(F)F)cc1)NC(=O)/C(C#N)=C/c1ccccc1S(=O)(=O)N(C)C (racemic) | 3.2 | > 100 | – | – | – | – |
| CN(C)C(=O)c1ccccc1/C=C(\C#N)C(=O)NC(Cc1ccc(C(F)(F)F)cc1)C(=O)N(C)C (racemic) | 2.2 | > 100 | – | – | – | – |
